pIC50: −log10 of the molar value. The source made the active and inactive calls. The rule behind the calls is not given here.

The target in data set [1] is Epidermal growth factor receptor (Homo sapiens, UniProt P00533, T790M). Nature of the data set: Inhibition of EGFR T790M mutant (unknown origin) using Poly (Glu, Tyr)4:1 as substrate by spectrophotometry.
For data set [2], the system named is NCI-H1975. Description: Antiproliferative activity against human NCI-H1975 cells harboring EGFR T790M mutant assessed as reduction in cell viability measured after 72 hrs by CCK8 assay. As to conditions: NCI-H1975, 72 h. It counts as functional, cell-based. The essentials: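 H1975 NSCLC cells, which carry EGFR T790M, were used in a cell-based CCK8 antiproliferation assay. IC50 values were reported.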
A general note: Tetrazolium dyes change colour on reduction, which living cells bring about.

Data set [3] can be described thus: Drug uptake in cytosol of human NCI-H1975 cells assessed as fluorescence signal at 5 uM incubated for 1 hrs by fluorescence microscopy. The format is ADME, subcellular. The essentials: (§1)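 Live H1975 cells were incubated for 1 h with the 5 μM alkyne probe, with or without parent inhibitor, against DMSO controls. Cells were then fixed, permeabilized, clicked with TAMRA-azide and imaged by fluorescence microscopy, with excitation at 550 nm for the probe channel.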

A short description of data set [4]: Drug uptake in nucleus of human NCI-H1975 cells assessed as fluorescence signal at 5 uM incubated for 1 hrs by fluorescence microscopy. The format is ADME, cell-based. As to conditions: nci-h1975, 1 h. The essentials:
as §1

In data set [5] the target is Epidermal growth factor receptor (Homo sapiens) (UniProt P00533). Nature of the data set: Inhibition of EGFR in human NCI-H1975 cells by pull down/Western blot analysis. It counts as cell-based. The essentials: (§2)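 H1975 cells were treated with the probe, and the lysate was clicked to a biotin tag and enriched on streptavidin beads. The pulled-down proteins were then detected by Western blot with antibodies to EGFR and NT5DC1.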
Epidermal growth factor receptor (Homo sapiens), sequence (P00533 whole entry): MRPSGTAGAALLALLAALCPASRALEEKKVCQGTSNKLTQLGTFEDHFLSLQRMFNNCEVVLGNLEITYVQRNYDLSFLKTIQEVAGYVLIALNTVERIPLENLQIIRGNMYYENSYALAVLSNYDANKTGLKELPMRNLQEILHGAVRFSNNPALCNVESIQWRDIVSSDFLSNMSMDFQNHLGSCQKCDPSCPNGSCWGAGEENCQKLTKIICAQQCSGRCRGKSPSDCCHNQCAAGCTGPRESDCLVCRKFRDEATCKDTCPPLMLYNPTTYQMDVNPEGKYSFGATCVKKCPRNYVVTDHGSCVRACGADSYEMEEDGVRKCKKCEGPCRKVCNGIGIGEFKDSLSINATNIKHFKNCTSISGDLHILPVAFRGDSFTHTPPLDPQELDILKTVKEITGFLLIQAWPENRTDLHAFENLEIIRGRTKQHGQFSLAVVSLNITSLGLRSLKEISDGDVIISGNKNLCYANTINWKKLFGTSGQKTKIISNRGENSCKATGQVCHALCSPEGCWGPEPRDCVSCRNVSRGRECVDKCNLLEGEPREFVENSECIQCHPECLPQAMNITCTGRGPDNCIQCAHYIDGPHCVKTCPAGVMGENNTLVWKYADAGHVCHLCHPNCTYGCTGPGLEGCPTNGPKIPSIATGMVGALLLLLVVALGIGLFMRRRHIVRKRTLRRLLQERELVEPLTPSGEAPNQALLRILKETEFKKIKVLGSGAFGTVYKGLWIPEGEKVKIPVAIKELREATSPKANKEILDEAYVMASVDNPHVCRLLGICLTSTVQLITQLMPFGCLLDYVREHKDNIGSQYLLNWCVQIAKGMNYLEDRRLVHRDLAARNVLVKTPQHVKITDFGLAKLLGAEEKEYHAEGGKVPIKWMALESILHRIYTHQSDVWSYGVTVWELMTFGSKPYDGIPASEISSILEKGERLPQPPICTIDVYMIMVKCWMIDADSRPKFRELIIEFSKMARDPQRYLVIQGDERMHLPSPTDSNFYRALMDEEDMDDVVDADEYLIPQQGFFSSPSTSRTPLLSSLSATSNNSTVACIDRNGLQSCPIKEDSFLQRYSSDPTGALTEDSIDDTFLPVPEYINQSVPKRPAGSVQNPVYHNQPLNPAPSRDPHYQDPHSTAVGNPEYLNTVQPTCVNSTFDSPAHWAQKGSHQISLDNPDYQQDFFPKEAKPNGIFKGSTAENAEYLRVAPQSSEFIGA
On the technique in general: A western blot detects proteins with antibodies after separation by electrophoresis.

Data set [6] addresses T1, 5'-nucleotidase domain-containing protein 1 (Homo sapiens) (UniProt Q5TFE4).
T1 sequence (whole entry): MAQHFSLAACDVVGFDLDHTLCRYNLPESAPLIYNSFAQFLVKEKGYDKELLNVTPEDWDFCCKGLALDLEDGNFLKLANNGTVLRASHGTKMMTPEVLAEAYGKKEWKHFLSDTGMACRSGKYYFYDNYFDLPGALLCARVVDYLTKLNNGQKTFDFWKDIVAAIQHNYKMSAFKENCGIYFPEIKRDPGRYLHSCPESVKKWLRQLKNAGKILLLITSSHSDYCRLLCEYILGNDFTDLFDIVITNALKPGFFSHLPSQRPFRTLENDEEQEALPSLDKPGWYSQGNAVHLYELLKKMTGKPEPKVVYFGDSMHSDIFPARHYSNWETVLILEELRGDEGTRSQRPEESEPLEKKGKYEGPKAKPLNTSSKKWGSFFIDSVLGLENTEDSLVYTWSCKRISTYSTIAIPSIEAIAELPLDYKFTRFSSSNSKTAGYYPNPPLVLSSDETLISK
Nature of the data set: Inhibition of NT5DC1 in human NCI-H1975 cells by pull down/Western blot analysis. The format is cell-based. The essentials: as §2

For data set [7], the target named is T1, 5'-nucleotidase domain-containing protein 1 (Homo sapiens). Nature of the data set: Thermal stabilization of NT5DC1 in human NCI-H1975 cells assessed as positive shift in melting temperature by CETSA. It counts as cell-based. Summed up:
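Binding was tested by cellular thermal shift assay in H1975 cells exposed to the compounds. NT5DC1 stabilization was read as a shift in melting temperature.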

For data set [8], the system named is NCI-H1975. Description: Antiproliferative activity against NT5DC1 knockdown human NCI-H1975 cells assessed as reduction in cell viability incubated for 48 hrs by CCK8 assay. The format is functional, cell-based. The essentials:
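NT5DC1 was knocked down in H1975 cells with siRNA, with scrambled siRNA as the negative control. Knockdown was checked by Western blot. Cells with or without knockdown were exposed to a range of compound concentrations, and viability was read out against DMSO-treated controls.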

For data set [9], the target named is T1, 5'-nucleotidase domain-containing protein 1 (Homo sapiens). Nature of the data set: Binding affinity to NT5DC1 in human NCI-H1299 cells at 1 uM by Western blot analysis. The format is cell-based. The essentials: (§3)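 Live cancer cells were labelled in situ with the 1 μM alkyne probe, clicked to TAMRA-azide and resolved by SDS-PAGE with fluorescence scanning. NT5DC1 expression in each line was measured separately by Western blot.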

For data set [10] the target is unchanged. Description: Binding affinity to NT5DC1 in human HeLa cells at 1 uM by Western blot analysis. It counts as cell-based. The essentials: as §3
Data set [11] shares this target. Nature of the data set: Binding affinity to NT5DC1 in human Huh-7 cells at 1 uM by Western blot analysis. It counts as cell-based. Summed up:
as §3

The target is the same in data set [12]. Description: Binding affinity to NT5DC1 in human MCF7 cells at 1 uM by Western blot analysis. The format is cell-based. Summed up:
as §3

Data set [13] shares this target. Nature of the data set: Binding affinity to NT5DC1 in human MV4-11 cells at 1 uM by Western blot analysis. It counts as cell-based. Summed up: as §3
In data set [14] the target is Epidermal growth factor receptor (Homo sapiens) (UniProt P00533). Nature of the data set: Binding affinity to EGFR in human NCI-H1975 cells at 5 uM by pull down/LC-MS/MS analysis. It counts as cell-based. Summed up: (§4)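 Live H1975 cells were incubated for 1 h with the 5 μM alkyne probe, with or without 5× parent inhibitor as competitor. Cells were lysed and clicked by CuAAC to a biotin-TAMRA-azide tag. Proteins were enriched on streptavidin beads, checked by in-gel fluorescence, trypsin-digested and run on LC-MS/MS with label-free quantification. Hits were kept if log2 enrichment (probe/DMSO) was >3, −log10 p was >2 and probe LFQ intensity was >1 × 10^7.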

Data set [15] addresses Trifunctional enzyme subunit alpha, mitochondrial (Homo sapiens) (UniProt P40939). Nature of the data set: Binding affinity to HADHA in human NCI-H1975 cells at 5 uM by pull down/LC-MS/MS analysis. The format is cell-based. Summed up:
as §4

In data set [16] the target is DNA replication licensing factor MCM2 (Homo sapiens) (UniProt P49736). Description: Binding affinity to MCM2 in human NCI-H1975 cells at 5 uM by pull down/LC-MS/MS analysis. It counts as cell-based. Summed up:
as §4

For data set [17], the system named is NCI-H1975. Description: Binding affinity to MAP4 in human NCI-H1975 cells at 5 uM by pull down/LC-MS/MS analysis. The format is cell-based. The essentials:
as §4

Data set [18] deals with NCI-H1975. Description: Binding affinity to RPS19 in human NCI-H1975 cells at 5 uM by pull down/LC-MS/MS analysis. The format is cell-based. The essentials:
as §4

Data set [19] deals with T1, 5'-nucleotidase domain-containing protein 1 (Homo sapiens). Nature of the data set: Binding affinity to NT5DC1 in human NCI-H1975 cells at 5 uM by pull down/LC-MS/MS analysis. It counts as cell-based. Summed up:
as §4

Data set [20] has as its target Mitochondrial antiviral-signaling protein (Homo sapiens) (UniProt Q7Z434). Nature of the data set: Binding affinity to MAVS in human NCI-H1975 cells at 5 uM by pull down/LC-MS/MS analysis. It counts as cell-based. The essentials: as §4
The target of data set [21] is T1, 5'-nucleotidase domain-containing protein 1 (Homo sapiens). Description: Binding affinity to NT5DC1 in human MDA-MB-453 cells at 1 uM by Western blot analysis.

Epidermal growth factor receptor, sequence (P00533 25-1210 T790M limits assumed): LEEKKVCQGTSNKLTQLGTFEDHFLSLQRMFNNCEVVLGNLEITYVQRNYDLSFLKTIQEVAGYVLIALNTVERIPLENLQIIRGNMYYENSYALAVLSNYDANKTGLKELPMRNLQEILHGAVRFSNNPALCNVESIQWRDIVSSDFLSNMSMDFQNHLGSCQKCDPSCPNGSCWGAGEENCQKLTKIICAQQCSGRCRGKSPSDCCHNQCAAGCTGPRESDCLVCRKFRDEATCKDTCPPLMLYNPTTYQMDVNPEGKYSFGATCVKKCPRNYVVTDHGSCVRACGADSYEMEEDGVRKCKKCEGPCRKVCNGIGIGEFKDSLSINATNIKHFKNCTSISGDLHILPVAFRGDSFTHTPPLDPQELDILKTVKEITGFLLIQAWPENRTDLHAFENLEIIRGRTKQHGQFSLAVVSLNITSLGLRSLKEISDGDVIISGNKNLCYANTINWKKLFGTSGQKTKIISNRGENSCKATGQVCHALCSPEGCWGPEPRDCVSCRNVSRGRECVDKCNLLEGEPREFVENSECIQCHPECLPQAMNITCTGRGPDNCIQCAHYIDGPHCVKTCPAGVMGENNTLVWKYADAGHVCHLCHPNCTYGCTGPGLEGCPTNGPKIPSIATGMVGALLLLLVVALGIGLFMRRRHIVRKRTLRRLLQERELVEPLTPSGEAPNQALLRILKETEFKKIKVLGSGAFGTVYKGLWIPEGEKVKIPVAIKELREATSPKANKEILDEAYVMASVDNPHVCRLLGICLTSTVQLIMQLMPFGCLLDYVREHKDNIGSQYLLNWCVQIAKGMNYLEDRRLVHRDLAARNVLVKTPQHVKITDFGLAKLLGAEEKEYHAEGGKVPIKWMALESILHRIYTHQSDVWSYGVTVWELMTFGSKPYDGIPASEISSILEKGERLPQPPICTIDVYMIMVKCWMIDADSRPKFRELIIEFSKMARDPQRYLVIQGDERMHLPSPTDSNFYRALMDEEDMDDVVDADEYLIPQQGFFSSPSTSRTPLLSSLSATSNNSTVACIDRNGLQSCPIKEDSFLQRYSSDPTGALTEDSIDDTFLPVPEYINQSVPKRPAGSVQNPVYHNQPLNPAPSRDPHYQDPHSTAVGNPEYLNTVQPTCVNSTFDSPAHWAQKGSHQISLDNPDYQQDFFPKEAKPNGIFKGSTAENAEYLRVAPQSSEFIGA
Mitochondrial antiviral-signaling protein (Homo sapiens), sequence (Q7Z434 whole entry, the tested form may be a part): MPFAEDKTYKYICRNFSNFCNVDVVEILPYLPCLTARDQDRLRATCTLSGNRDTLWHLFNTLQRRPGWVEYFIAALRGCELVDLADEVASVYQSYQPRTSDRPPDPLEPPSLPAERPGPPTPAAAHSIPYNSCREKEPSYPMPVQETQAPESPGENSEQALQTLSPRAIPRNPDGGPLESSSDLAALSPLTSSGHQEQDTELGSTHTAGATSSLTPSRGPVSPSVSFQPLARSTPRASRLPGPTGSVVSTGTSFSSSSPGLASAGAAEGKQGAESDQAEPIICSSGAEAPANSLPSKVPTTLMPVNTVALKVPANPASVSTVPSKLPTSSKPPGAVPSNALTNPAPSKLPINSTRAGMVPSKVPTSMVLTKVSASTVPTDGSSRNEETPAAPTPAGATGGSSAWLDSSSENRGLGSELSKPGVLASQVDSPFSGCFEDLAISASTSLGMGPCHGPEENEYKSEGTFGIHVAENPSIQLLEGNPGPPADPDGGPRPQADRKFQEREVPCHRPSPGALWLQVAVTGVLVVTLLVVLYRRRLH
DNA replication licensing factor MCM2 (Homo sapiens), sequence (P49736 whole entry): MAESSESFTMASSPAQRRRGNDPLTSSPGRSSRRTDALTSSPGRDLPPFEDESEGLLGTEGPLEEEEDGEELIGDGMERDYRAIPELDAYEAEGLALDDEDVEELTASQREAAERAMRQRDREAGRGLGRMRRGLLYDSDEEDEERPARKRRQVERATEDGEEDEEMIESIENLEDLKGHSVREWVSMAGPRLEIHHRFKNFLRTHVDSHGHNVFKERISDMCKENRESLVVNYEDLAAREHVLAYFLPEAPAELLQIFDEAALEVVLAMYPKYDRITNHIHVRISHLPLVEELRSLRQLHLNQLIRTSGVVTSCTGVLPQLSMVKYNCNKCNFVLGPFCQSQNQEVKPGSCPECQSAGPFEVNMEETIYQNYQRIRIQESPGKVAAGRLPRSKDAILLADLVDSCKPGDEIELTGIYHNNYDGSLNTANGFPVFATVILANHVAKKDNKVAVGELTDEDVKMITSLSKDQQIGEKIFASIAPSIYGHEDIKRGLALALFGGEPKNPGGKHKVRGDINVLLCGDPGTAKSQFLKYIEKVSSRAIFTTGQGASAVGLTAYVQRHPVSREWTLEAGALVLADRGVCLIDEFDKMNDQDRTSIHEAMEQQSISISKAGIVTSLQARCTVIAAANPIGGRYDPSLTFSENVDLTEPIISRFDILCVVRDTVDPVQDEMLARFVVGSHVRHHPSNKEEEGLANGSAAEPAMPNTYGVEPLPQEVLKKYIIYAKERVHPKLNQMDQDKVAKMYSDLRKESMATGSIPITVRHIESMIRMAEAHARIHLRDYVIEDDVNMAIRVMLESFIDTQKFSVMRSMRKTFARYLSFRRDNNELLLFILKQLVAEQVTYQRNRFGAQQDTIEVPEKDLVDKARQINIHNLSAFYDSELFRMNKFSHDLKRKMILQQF
Trifunctional enzyme subunit alpha, mitochondrial (Homo sapiens), sequence (P40939 whole entry): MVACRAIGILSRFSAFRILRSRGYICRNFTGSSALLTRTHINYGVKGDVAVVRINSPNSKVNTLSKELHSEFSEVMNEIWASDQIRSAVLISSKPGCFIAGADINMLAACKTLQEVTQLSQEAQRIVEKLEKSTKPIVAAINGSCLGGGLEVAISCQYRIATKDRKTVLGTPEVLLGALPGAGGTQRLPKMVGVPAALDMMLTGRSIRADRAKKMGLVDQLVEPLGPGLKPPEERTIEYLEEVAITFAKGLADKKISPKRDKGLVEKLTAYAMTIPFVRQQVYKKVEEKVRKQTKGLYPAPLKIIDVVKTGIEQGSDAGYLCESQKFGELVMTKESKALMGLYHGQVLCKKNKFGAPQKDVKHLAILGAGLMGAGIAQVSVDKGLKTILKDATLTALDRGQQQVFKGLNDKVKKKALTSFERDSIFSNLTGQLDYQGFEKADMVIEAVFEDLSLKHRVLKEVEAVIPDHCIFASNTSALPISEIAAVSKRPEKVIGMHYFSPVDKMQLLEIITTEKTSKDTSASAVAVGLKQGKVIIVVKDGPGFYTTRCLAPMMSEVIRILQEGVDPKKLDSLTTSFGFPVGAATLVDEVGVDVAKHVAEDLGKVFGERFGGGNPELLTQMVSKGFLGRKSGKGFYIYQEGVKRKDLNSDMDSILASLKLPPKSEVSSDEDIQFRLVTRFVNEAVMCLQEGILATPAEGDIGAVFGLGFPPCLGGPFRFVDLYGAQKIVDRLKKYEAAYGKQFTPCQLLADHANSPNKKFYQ

The term pIC50 denotes the IC50 on a negative log10 scale, so that one unit is a factor of ten. For `C#CCN1CCN(c2ccc(Nc3ncc4c(C)cc(=O)n(-c5cccc(NC(=O)C=C)c5)c4n3)c(OC)c2)CC1`, the pIC50 is 8.09 in [1] and 6.09 in data set [2]. For the same compound, the Drug uptake entry is “Active” in [3] and “Not Active” in [4]. The inhibition result in [5] and in data set [6] was “Active” in each case. In addition, the outcome in data set [7], in data set [8], in [9], in data set [10], in data set [11] and in [12] was Active. The outcome in data set [13], in data set [14], in [15], in [16], in data set [17] and in [18] was Active. The outcome in data set [19], in data set [20] and in data set [21] was Active.
In the case of `CN(C)C/C=C/C(=O)Nc1cc2c(Nc3ccc(F)c(Cl)c3)ncnc2cc1O[C@H]1CCOC1` [AFATINIB], the pIC50 in data set [2] is 6.43.
With `C=CC(=O)Nc1cccc(-n2c(=O)cc(C)c3cnc(Nc4ccc(N5CCN(C)CC5)cc4OC)nc32)c1`, the results for the pIC50 in data set [1] and in data set [2] were 8.28 and 6.89, respectively. Besides, the result in [7] and in [8] was Active.
On to `C=CC(=O)Nc1cc(Nc2nccc(-c3cn(C)c4ccccc34)n2)c(OC)cc1N(C)CCN(C)C` [OSIMERTINIB], for which the pIC50 in data set [2] was […].

The record behind these values is ChEMBL document CHEMBL5034051, “Proteome-wide Identification of Off-Targets of a Potent EGFRL858R/T790M Mutant Inhibitor” (ACS Med Chem Lett, 2022).
